NFkB transloc inh = blocks IL-1B driven NFkB nuclear translocation in HUVEC cells; HUVEC IL-1B NFkB p65 nuclear translocation imaging; inhibition, % at 2 µM; actives 0.43% (n = 94,000); AID 796;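 active means inhibition above about 30% together with a positive call from visual inspection of the well image, limit read from the data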;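 further: nuclear over cytoplasmic p65 intensity ratio measured by imaging; 0% = IL-1B stimulated DMSO wells and 100% = unstimulated DMSO wells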
FAK blocker = FAK (human) kinase inhibition | inhibition, %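 (tested at 7 µM)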 | biochemical FAK kinase activity assay | AID 727 | actives 0.84% (n = 97,000) | Q05397;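 further: 0% = DMSO and 100% = reference compound high control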
IL1B NFkB pot = enhances IL-1B driven NFkB nuclear translocation. actives 0.3% (n = 94,000). activation, % at 2 µM. HUVEC IL-1B NFkB p65 nuclear translocation imaging;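 active means activation above 40%, about the mean plus 3 SD, also judged a hit on visual image review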;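 further: percent activation is computed from the nuclear over cytoplasmic p65 intensity ratio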
Measles CPE = protection of cells from measles virus; Measles virus-infected cells, CPE protection, absorbance; protection (pct of control), % at 4 µM; actives 1.5% (n = 140,000); AID 841; in the data active means protection mostly above about 24%, no sharp cut-off; inactive means mostly below about 26%
IL1B cytotox = toxic to HUVEC cells under IL-1B stimulation; HUVEC cell count loss, Hoechst imaging, IL-1B stimulated; cell count reduction, % at 2 µM; actives 0.41% (n = 94,000);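 active means cell count reduction more than 3 SD above the screen-wide mean, cut at about 70% in these data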;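 further: normalized per plate to untreated control cells as the no-loss baseline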
Rev-RRE block = inhibitors of HIV-1 Rev-RRE RNA interaction; actives 0.79% (n = 97,000); inhibition, % at 8 µM; Rev peptide-RRE RNA binding, FRET; P05866;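 active means inhibition above the screen-wide mean plus 3 SD, cut at about 35% in these data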;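 further: 0% = median DMSO wells and 100% = median Neomycin B control wells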
Target sequence (P05866 whole entry, looked up): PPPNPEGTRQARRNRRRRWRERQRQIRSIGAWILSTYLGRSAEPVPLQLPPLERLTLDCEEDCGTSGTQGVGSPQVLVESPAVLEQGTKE
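Assay system: Labelled RRE RNA duplex and labelled Rev peptide | Times: 5 min preincubation and 15 min binding, 25 °C | Detection: FRET, ex 480 nm, em 540 and 671 nm | Evaluation: % inhibition of FRET ratio versus controls | Benchmarks: DMSO wells as 0% and neomycin B wells as 100% inhibition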
FAK inh conf = FAK (human) inhibition confirmed. shares compounds with FAK blocker. FAK kinase biochemical inhibition assay. inhibition, % at 7 µM. actives 28% (n = 750). AID 794
Active calls of the source: *; nt = not tested or not shown; [ ] = remark or other dose. Most compounds without a hit are left out; they make up all but 3.3% or so of the library. Unless noted, no stated cut-off is given here; in the data, active means inhibition above about 19%; inactive means the rest.

SMILES	NFkB transloc inh	FAK blocker	IL1B NFkB pot	Measles CPE	IL1B cytotox	Rev-RRE block	FAK inh conf
Cc1ccc(CSCC(=O)N/N=C/c2ccc(OCC(=O)Nc3ccc(C)cc3)cc2)cc1	3.4	25.9*	-3.4	6.4	0.8	2.9	11.9
Cc1cc(C)cc(OCC(=O)Nc2ccc(N3CCCC3)cc2)c1	-5.8	38.6*	5.8	4.4	-5.2	5.6	40.2*
COc1ccc2c(c1)[nH]c1c(N3CCN(Cc4ccc5c(c4)OCO5)CC3)ncnc12	14.6	25.4*	-14.6	6.7	19.7	14.9	10.0
O=C(COc1ccc2ccccc2c1)Nc1ccc2c3c(cccc13)CC2	nt	nt	nt	16.0	nt	nt	nt
Cc1ccc(N2CC(C(=O)Nc3ccc4c(c3)OCO4)CC2=O)cc1 (stereo not given)	8.2	40.5*	-8.2	33.4	-7.4	6.2	2.0
CCc1ccccc1N(CC(=O)NCc1ccco1)C(=O)c1snc(C(N)=O)c1N	4.2	40.8*	-4.2	6.1	-21.5	10.4	14.9
CCCC1C2C(=O)N(c3ccccc3)C(=O)C2ON1c1ccccc1 (stereo not given)	-1.1	-1.4	1.1	7.9	-0.7	8.9	nt
CCCn1nnnc1-c1ccc(Cl)cc1	-4.9	-4.2	4.9	11.7	-1.8	2.7	nt
Cn1c(SCC(=O)Nc2ccc3nc(SCC(=O)N4CCCC4)sc3c2)nnc1-c1ccccc1	-1.4	25.0*	1.4	6.2	-44.5	1.2	8.6
CCCCn1c(=O)[nH]c2ccccc21	4.4	4.1	-4.4	3.5	-61.9	7.0	nt
CCCOc1ccc(CN(CCC#N)C(=S)NC(=O)c2ccccc2)cc1	nt	nt	nt	0.7	nt	nt	nt
CCCN(CCC)CCNc1c(NC2CCN(C(=O)OCC)CC2)c(=O)c1=O	-10.6	-2.0	10.6	10.5	3.6	-1.9	nt
Cc1ccc2[nH]c3c(N4CCCCCC4)ncnc3c2c1	10.2	42.2*	-10.2	7.4	-2.2	1.2	18.6
Cc1ccc(C(=O)N/C(=C/c2ccco2)C(=O)NCCc2c[nH]c3ccccc23)cc1	nt	nt	nt	24.0	nt	nt	nt
CC1CCN(S(=O)(=O)c2ccc(NC(=O)Cn3nnc(-c4ccccc4F)n3)cc2)CC1	-15.8	19.2*	15.8	2.8	23.5	14.7	8.2
CCC(NC(=O)Nc1ccc(O)cc1)(C(F)(F)F)C(F)(F)F	-17.5	20.1*	17.5	8.2	-6.8	5.1	-1.5
COc1ccc(/C=C/C(=O)NC(=S)Nc2cc3oc4ccccc4c3cc2OC)cc1	nt	nt	nt	5.0	nt	nt	nt
Clc1ccc(OCc2nn3c(-c4ccco4)nnc3s2)c(Cl)c1	-12.0	38.8*	12.0	3.6	-22.2	4.5	18.5
O=C(NCCCCCNC(=O)c1cccnc1)c1cccnc1	-3.9	-0.2	3.9	20.3	2.7	8.4	nt
CCc1nnc(NC(=O)Nc2ccccc2OC)s1	1.7	2.1	-1.7	7.2	6.5	1.9	nt
COc1ccc(S(=O)(=O)NC(C(C)C)C(C)C)cc1OC	-18.1	0.6	18.1	9.3	-9.7	2.1	nt
Cc1cccc(NC(=S)NC(NC(=O)c2ccco2)C(Cl)(Cl)Cl)c1 (stereo not given)	8.1	-1.3	-8.1	7.8	1.6	5.6	nt
CCOC(=O)c1cnc2ccc(OC)cc2c1Nc1ccc2c(c1)OCCO2	-4.1	24.4*	4.1	2.7	-22.7	8.8	11.1
COC(=O)[C@@H](NC(=O)Nc1ccc(S(N)(=O)=O)cc1)C(C)C	nt	nt	nt	30.7*	nt	nt	nt
CCCc1ccc(-c2cc(NC(=O)CSc3nnc(N)s3)n(-c3ccccc3)n2)cc1	nt	nt	nt	5.2	nt	nt	nt
SMILES	NFkB transloc inh	FAK blocker	IL1B NFkB pot	Measles CPE	IL1B cytotox	Rev-RRE block	FAK inh conf
O=C(Nc1nc(-c2nc3ccccc3s2)cs1)C1CC1	nt	nt	nt	6.3	nt	nt	nt
O=C1NCCc2c1[nH]c1c(Cl)ccc(Cl)c21	4.2	73.5*	-4.2	3.1	2.8	1.9	61.7*
O=C1Nc2ccccc2C12OCC(COc1ccc(Cl)cc1)O2 (stereo not given)	12.2	20.5*	-12.2	7.1	-29.7	10.8	0.8
CCCC(=O)Nc1ccc(C#Cc2ccccc2)cc1	-9.1	2.9	9.1	5.8	-12.5	2.7	nt
CCOC(=O)c1ccc2ncc(C(=O)OCC)c(NCc3ccco3)c2c1	-3.5	23.3*	3.5	25.9	2.2	4.2	8.8
CCOC(=O)Cc1cc(-c2ccc(F)cc2)nc2ccc3ccccc3c12	nt	nt	nt	22.8	nt	nt	nt
O=C(OCC(=O)N1CCN(C(=O)c2ccco2)CC1)c1cc(-c2ccc(Cl)c(Cl)c2Cl)nc2ccccc12	-19.4	35.3*	19.4	16.8	0.0	-1.8	19.2*
N#C/C(=C\c1ccc(OC(=O)c2ccc(Cl)s2)cc1)c1nc2ccccc2[nH]1	nt	nt	nt	1.4	nt	nt	nt
COc1ccc(C2NC(=O)c3sc4nc(C)c(C(C)=O)c(-c5ccc(Cl)cc5)c4c3N2)cc1 (stereo not given)	-20.2	-20.2	20.2	12.6	8.1	8.3	nt
Nc1c(C(=O)Nc2nc3ccccc3s2)sc2nc(-c3cccs3)ccc12	2.3	49.5*	-2.3	-1.8	21.7	132.7*[fluorescence artefact?]	26.8*
CCOC(=O)Cc1[nH]nc2c1C(c1cc(OC)ccc1OC)C(C#N)=C(N)O2 (stereo not given)	9.3	24.7*	-9.3	10.7	-1.0	-6.5	6.2
Cn1cccc1CC(=O)N/N=C/C=C/c1ccco1	nt	nt	nt	2.6	nt	nt	nt
O=C(CSc1nnc(COc2cccc3cccnc23)o1)N1CCc2ccccc21	0.7	19.6*	-0.7	5.2	-1.1	10.3	8.0
CN(C)CCC(=O)c1ccc2c(c1)OCO2	-4.1	0.3	4.1	14.8	-40.9	0.9	nt
Cn1c(N)c(C#N)c2c(c1=S)CSC(C)(C)C2	-0.9	-5.8	0.9	5.0	-16.3	40.3*	nt
O=c1cc(-c2ccco2)oc2c1ccc1ccccc12	-10.6	25.5*	10.6	6.7	-6.9	-0.2	21.7*
CC(=O)Nc1ccc(N=Cc2nc(-c3ccc(C)cc3)oc2O)cc1	-24.8	24.1*	24.8	17.0	-34.3	-0.1	11.9
O=C(Cn1c2ccccc2c(=O)c2ccccc21)N/N=C/c1cc([N+](=O)[O-])ccc1N1CCCCCC1	-1.0	69.3*	1.0	6.9	-25.0	-20.4	79.6*
O=c1cc(O)c2sc3nc(-c4cccnc4)cc(C(F)(F)F)c3c2[nH]1	nt	nt	nt	16.4	nt	nt	nt
COc1ccc2nc(-c3ccco3)c(-c3ccco3)nc2c1	nt	66.5*	nt	10.6	nt	6.6	2.9
O=C(COC(=O)/C=C/c1ccc(F)cc1)Nc1ccccc1-c1ccccc1	nt	nt	nt	15.3	nt	nt	nt
Cc1ccc(C)c(NC(=O)Cc2nc(CCl)cs2)c1	nt	nt	nt	7.8	nt	nt	nt
Oc1ccc(Br)cc1/C=N/N1CCCCC1	nt	nt	nt	8.4	nt	nt	nt
Cc1ccccc1NC(=O)Cn1nnc(S(=O)(=O)c2ccc(C(C)(C)C)cc2)c1N	nt	nt	nt	6.2	nt	nt	nt
O=C(Nc1nccs1)c1cccc(N2C(=O)C3C4C=CC(C4)C3C2=O)c1 (stereo not given)	nt	nt	nt	29.1	nt	nt	nt
CCc1cccc(C)c1NC(=S)NCC(c1cccnc1)N1CCOCC1 (stereo not given)	nt	nt	nt	11.1	nt	nt	nt

High-throughput results (PubChem)
